No end group written: not given here.
Assays:
[1] = system: Gemin4; assay: Immunofluorescence co-staining XLH-36/Gemin4; type: cell-based; details: MDA-MB-231 cells, confocal immunofluorescence
In short: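 Cells fixed 15 min at RT in β-galactosidase staining fixative, permeabilised with Triton X-100 for 15 min, blocked in 5% BSA for 30 min at RT. Primary antibody overnight at 4 °C, then secondary antibodies 2 h at RT in the dark. DAPI counterstain 10 min in the dark; imaged by fluorescence microscopy. PBS washes between steps.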

[2] = target: T1, Human Gemin4 protein (Homo sapiens, UniProt P57678); assay: MicroScale thermophoresis; type: binding
T1 sequence (P57678 1-1058): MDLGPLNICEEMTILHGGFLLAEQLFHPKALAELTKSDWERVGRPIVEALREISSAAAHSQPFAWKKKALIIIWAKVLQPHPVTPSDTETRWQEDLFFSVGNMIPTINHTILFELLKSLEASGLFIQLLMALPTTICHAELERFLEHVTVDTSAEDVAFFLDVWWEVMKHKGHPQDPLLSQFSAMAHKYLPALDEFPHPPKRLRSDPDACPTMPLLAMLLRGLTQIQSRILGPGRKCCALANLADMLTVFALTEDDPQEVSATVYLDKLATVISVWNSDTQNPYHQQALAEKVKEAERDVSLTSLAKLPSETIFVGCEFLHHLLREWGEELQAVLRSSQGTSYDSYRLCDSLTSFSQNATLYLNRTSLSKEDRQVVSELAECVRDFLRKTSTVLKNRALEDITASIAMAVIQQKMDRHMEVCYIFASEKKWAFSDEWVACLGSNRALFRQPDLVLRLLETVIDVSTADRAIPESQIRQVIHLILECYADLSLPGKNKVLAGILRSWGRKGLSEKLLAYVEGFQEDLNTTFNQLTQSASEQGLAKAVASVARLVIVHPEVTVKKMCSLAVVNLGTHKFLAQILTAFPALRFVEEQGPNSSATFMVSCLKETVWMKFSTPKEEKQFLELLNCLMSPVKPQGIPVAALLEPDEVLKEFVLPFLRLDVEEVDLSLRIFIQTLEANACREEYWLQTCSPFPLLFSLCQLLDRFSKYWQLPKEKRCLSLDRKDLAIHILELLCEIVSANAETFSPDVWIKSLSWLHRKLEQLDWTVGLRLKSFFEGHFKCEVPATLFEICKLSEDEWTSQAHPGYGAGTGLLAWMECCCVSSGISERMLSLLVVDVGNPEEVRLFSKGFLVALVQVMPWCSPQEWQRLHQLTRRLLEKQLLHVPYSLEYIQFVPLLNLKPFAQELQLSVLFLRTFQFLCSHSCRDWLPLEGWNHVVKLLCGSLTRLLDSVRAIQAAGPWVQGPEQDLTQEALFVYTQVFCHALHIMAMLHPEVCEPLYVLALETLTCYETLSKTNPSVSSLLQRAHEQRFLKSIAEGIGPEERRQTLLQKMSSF
In short: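 Human Gemin4 expressed in HEK293 cells and labelled with Cy5 through cysteine sulfhydryl groups. Binding of the test peptide to the labelled protein was measured by microscale thermophoresis, and affinity was derived with the instrument's affinity analysis tool.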

[3] = system: Gemin4; assay: Co-IP, XLH-36/Gemin4; type: binding; details: endogenous interaction, Fig. 5E
[4] = system: Gemin4; assay: yeast two-hybrid assay; type: binding; details: DDO medium SD/Trp-/Leu-, TDO medium SD/Trp-/Leu-/HIS-

## MRQGPSTEVPGRAPRPRGPAASRADPSLRPEGGQDP [XLH-36]
[1]
  IF interaction with Gemin4: XLH-36 indeed interacted with Gemin4
[2]
  Kd: 4.76 µM
[3]
  interaction with Gemin4: only Gemin4 was confirmed to interact with XLH-36
[4]
  direct interaction with Gemin4: supported the direct interaction between XLH-36 and Gemin4
